In ChEMBL document CHEMBL4017542, “Identification of a Novel 1,2,3,4-Tetrahydrobenzo[b][1,6]naphthyridine Analogue as a Potent Phosphodiesterase 5 Inhibitor with Improved Aqueous Solubility for the Treatment of Alzheimer's Disease” (J Med Chem, 2017):
Converted amounts (≈) assume the structure as drawn. The source made the active and inactive calls. The calls are words filed in the database; no cut-off is given here.

Key:
[1] = Kinetic solubility of compound in phosphate buffer after 18 hrs by turbidimetric method; format: physicochemical; conditions: read-out: Kinetic_solubility
Procedure, shortened: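 Compound serially diluted in DMSO at 100x final and diluted 100-fold into phosphate buffered saline. After 18 h at 37°C, turbidity read at 540 nm. Turbid if absorbance exceeded blank mean + 3 SD. Result is the highest concentration showing no turbidity.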

Homo sapiens = species: Homo sapiens; experiment: Selectivity ratio of IC50 for human recombinant PDE6C to IC50 for human recombinant PDE5A1
[2] = target: Cone cGMP-specific 3',5'-cyclic phosphodiesterase subunit alpha' (Homo sapiens, UniProt P51160); experiment: Inhibition of human recombinant PDE6C using FAM-labelled cGMP as substrate after 60 mins by fluorescence polarization assay
Sequence of Cone cGMP-specific 3',5'-cyclic phosphodiesterase subunit alpha' (P51160 whole entry): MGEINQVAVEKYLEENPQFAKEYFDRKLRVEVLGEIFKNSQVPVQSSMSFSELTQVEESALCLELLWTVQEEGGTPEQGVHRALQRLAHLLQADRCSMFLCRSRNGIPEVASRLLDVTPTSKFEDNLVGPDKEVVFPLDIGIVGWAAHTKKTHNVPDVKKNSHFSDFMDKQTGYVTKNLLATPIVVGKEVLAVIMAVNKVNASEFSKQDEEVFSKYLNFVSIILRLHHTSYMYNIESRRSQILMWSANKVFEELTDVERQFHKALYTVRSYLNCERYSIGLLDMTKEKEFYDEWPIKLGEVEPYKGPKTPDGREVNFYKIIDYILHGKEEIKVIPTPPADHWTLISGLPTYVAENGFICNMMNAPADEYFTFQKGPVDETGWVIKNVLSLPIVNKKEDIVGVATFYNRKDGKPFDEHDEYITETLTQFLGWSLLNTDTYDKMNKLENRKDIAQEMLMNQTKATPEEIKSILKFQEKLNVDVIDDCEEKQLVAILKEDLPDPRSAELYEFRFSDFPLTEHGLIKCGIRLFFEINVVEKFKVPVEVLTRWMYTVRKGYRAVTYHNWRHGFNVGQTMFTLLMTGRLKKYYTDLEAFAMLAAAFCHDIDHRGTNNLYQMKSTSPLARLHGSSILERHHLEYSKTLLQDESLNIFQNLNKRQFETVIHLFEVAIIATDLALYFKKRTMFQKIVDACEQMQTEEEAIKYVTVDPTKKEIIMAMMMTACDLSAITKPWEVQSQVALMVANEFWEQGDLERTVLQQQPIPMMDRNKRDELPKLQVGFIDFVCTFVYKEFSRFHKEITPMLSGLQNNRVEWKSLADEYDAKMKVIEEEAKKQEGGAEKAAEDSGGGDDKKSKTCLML

[3] = target: cGMP-specific 3',5'-cyclic phosphodiesterase (Homo sapiens, UniProt O76074); experiment: Inhibition of human recombinant PDE5A1 using FAM-labelled cGMP as substrate after 60 mins by fluorescence polarization assay
Procedure, shortened: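 Fluorescence polarization assay, room temperature, 60 min, with 100 nM FAM-cGMP and 0.1-0.45 ng PDE5 or 22.5-250 ng PDE6. Binding agent then added for 60 min; read at ex 485/em 528 nm. Duplicates at each concentration. Activity normalized to no-compound and no-enzyme controls; IC50 from sigmoidal dose-response fit.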

Mus musculus [4] = experiment: Antialzheimer activity in 3 to 4 months old APP1/PS1 transgenic mouse assessed as effect on number of errors at 3 mg/kg, ip administered daily for 3 weeks measured at age of 6 to 7 months by 2 day radial arm water maze test (reference value: 2.5); format: functional
Liver [5] = experiment: Half life in mouse liver microsomes at 1 uM measured up to 60 mins by LC-MS/MS analysis; format: ADME, microsome; conditions: 1 h
Procedure, shortened: (§1)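 Liver microsomes incubated with test compound at 1 µM final, 37°C, after a 3 min preincubation without cofactor, alongside a testosterone control. Protein precipitated; samples analyzed by LC-MS/MS with electrospray. Peak area ratio to internal standard compared with time 0 to give % remaining. Half-life from single-phase exponential decay fit.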

Mus musculus [6] = experiment: Plasma half life in mouse at 25 mg/kg, ip measured at 0.25 hrs post dose by LC/MS analysis; format: ADME, organism-based; conditions: in vivo
Procedure, shortened: (§2)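 Mice given 25 mg/kg i.p., 3 animals per time point, sampled up to 2 h. Plasma taken from heparinized retro-orbital blood; brain homogenized in methanol. Both extracted with methanol plus internal standard and quantified by LC/MS against a standard curve. Half-life from single-phase exponential decay fit.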

Mus musculus [7] = experiment: Elevation of cGMP levels in hippocampal slices of wild type C57Bl6 mouse at 3 to 10 mg/kg, ip administered for 30 mins followed by foot shock measured at 10 to 180 secs after shock by enzyme immunoassay; format: functional, organism-based
Procedure, shortened: (§3)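 2-3 month old male and female C57Bl6 mice (20-25 g) dosed i.p. at 3 or 10 mg/kg in 2% DMSO & 2% Tween, or vehicle alone. Foot shock given 30 min later. Killed 10 s, 1 min or 3 min after shock. Hippocampi snap frozen. cGMP measured by enzyme immunoassay in duplicate and normalized to BCA protein. n=3 per group.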

Mus musculus [8] = experiment: Antialzheimer activity in APP1/PS1 transgenic mouse assessed as rescue contextual memory by measuring freezing at 3 mg/kg, ip administered daily for 3 weeks by contextual fear memory test (reference value: 15%); format: functional
Procedure, shortened: (§4)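 Mice (APP/PS1 or wild-type) dosed 3 mg/kg i.p. daily for 3 weeks from age 3-4 months. Contextual fear learning scored 24 h after training as freezing (no movement except respiration) over 5 min in the training chamber. Mice tested at 3-4 months or at 6-7 months of age. Experiments blind; mean ± SEM.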

Hippocampus [9] = experiment: Effect on long-term residual potentiation in wild type C57Bl6 mouse hippocampal slices at 50 nM administered via bath perfusion for 10 mins prior to tetanus measured at the last 5 mins of 2 hrs recording; format: ADME, tissue-based; conditions: 0.05 µM
Procedure, shortened: (§5)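 Acute hippocampal slices from 3–4 month old APP/PS1 transgenic mice or WT littermates. Slices received 50 nM compound or vehicle through bath perfusion for 10 min before tetanus. Residual potentiation was taken as the mean over the last 5 min of a 2 h recording. Experiments were blinded, values are SEM, and groups were compared by 2-way ANOVA for repeated measures.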

Mus musculus [10] = experiment: Elevation of cGMP levels in hippocampal slices of wild type C57Bl6 mouse at 10 mg/kg, ip administered for 30 mins followed by foot shock measured at 180 secs after shock by enzyme immunoassay relative to control; format: functional
Procedure, shortened: (§6)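 Male and female C57Bl6 mice, 2-3 months old, 20-25 g, given i.p. drug or vehicle (2% DMSO & 2% Tween). Foot shock 30 min after dosing; killed by cervical dislocation and decapitation at 10 s, 1 min or 3 min. Hippocampi snap-frozen. cGMP measured by enzyme immunoassay in duplicate and normalised to BCA protein; n=3 per group; compared with vehicle.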

[11] = Plasma concentration in mouse at 25 mg/kg, ip measured at 0.25 hrs post dose by LC/MS analysis; format: ADME, organism-based; procedure, shortened: as §2
Mus musculus [12] = experiment: Elevation of cGMP levels in hippocampal slices of wild type ip dosed C57Bl6 mouse administered for 30 mins followed by foot shock measured at 10 to 60 secs after shock by enzyme immunoassay; format: functional, organism-based; procedure, shortened: as §3
Liver [13] = experiment: Half life in human liver microsomes at 1 uM measured up to 60 mins by LC-MS/MS analysis; format: ADME, microsome; conditions: 1 h; procedure, shortened: as §1
[14] = Drug level in mouse brain at 25 mg/kg, ip measured at 0.25 hrs post dose by LC/MS analysis; format: ADME, organism-based; conditions: read-out: Drug uptake; procedure, shortened: as §2
Mus musculus [15] = experiment: Antialzheimer activity in 3 to 4 months old APP1/PS1 transgenic mouse model assessed as long-term residual potentiation in hippocampal slices at 3 mg/kg, ip administered daily for 3 weeks measured at age of 6 to 7 months (reference value: 164.11 +/- 10.36%); format: functional
Hippocampus [16] = experiment: Antialzheimer activity in […] transgenic mouse hippocampal slices assessed as long-term residual potentiation at 50 nM administered via bath perfusion for 10 mins prior to tetanus measured at the last 5 mins of 2 hrs recording (reference value: 137.90 +/- 10.83%); format: functional; procedure, shortened: as §5
Mus musculus [17] = experiment: Antialzheimer activity in APP1/PS1 transgenic mouse assessed as effect on number of errors at 3 mg/kg, ip administered daily for 3 weeks by 2 day radial arm water maze test (reference value: 3); format: functional
Mus musculus [18] = experiment: Elevation of cGMP levels in hippocampal slices of wild type C57Bl6 mouse at 10 mg/kg, ip administered for 30 mins followed by foot shock measured at 10 to 60 secs after shock by enzyme immunoassay relative to control; format: functional; procedure, shortened: as §6
Mus musculus [19] = experiment: Toxicity in wild type C57Bl6 mouse assessed as effect on freezing at 3 mg/kg, ip administered daily for 3 weeks by contextual fear memory test; format: organism-based; conditions: in vivo, 504 h; procedure, shortened: as §4
Mus musculus [20] = experiment: Antialzheimer activity in 3 to 4 months old APP1/PS1 transgenic mouse assessed as effect on freezing at 3 mg/kg, ip administered daily for 3 weeks measured at age of 6 to 7 months by contextual fear memory test (reference value: 15%); format: functional; procedure, shortened: as §4
Mus musculus [21] = experiment: Elevation of cGMP levels in hippocampal slices of wild type C57Bl6 mouse at 3 mg/kg, ip administered for 30 mins followed by foot shock measured at 10 to 60 secs after shock by enzyme immunoassay relative to control; format: functional; procedure, shortened: as §6
Mus musculus [22] = experiment: Toxicity in wild type C57Bl6 mouse assessed as effect on number of errors at 3 mg/kg, ip administered daily for 3 weeks by 2 day radial arm water maze test; format: organism-based; conditions: in vivo
Procedure, shortened: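 Wild-type mice given 3 mg/kg i.p. daily for 3 weeks from age 3-4 months. Tested in 2-day radial arm water maze, with a hidden platform in one of 6 arms. Errors counted, averaged per mouse over blocks of 3 trials. Blind scoring; SEM.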

Question: For `COc1ccc(CNc2c(CO)cnc3c(C4CC4)cc(C#N)cc23)cc1Cl`, which solubility kinetic at 18 h [1] is on record?
Answer: < 3.9 µM

Question: Which results are given for `CCN1Cc2nc3ccc(C#N)cc3c(NCc3ccc(OC)c(Cl)c3)c2C1=O`?
Answer: Ratio IC50 (Homo sapiens): 100; IC50 [2]: 6.6 nM; solubility kinetic at 18 h [1]: 3.1 µM (≈ 1.26 µg/mL)

Question: With `COc1ccc2nc3c(c(NCc4ccc(OC)c(Cl)c4)c2c1)CN(C(C)=O)CC3` as the compound, how does the IC50 [3] read?
Answer: 45.2 nM

Question: Which IC50 [3] does the source give for `COc1ccc(CNc2c3c(nc4ccc(Br)cc24)CCN(C(C)=O)C3)cc1Cl` here?
Answer: 3.1 nM

Question: Which IC50 [3] does the source give for `CC(=O)N1CCc2nc3ccc(C#N)cc3c(NCc3ccc(OC(F)(F)F)c(Cl)c3)c2C1` here?
Answer: 337 nM

Question: For `COc1ccc(CNc2c3c(nc4ccc(C#N)cc24)CCN(C(C)=O)C3)cc1Cl`, which Activity (Mus musculus [4]) is on record?
Answer: 1

Question: And the t1/2 (Liver [5])?
Answer: 3.2 min

Question: What about the t1/2 (Mus musculus [6]) of the same compound?
Answer: 64.2 min

Question: And the Activity (Mus musculus [7])?
Answer: Active

Question: And the Activity (Mus musculus [8])?
Answer: 30%

Question: What about the Activity (Hippocampus [9]) of the same compound?
Answer: Non-Toxic

Question: What about the “fold change (FC)” value (Mus musculus [10]) of the same compound?
Answer: 1.3

Question: And the concentration at 0.25 h [11]?
Answer: 1570 ng/mL

Question: And the Activity (Mus musculus [12])?
Answer: Dose-dependent effect

Question: And the t1/2 (Liver [13])?
Answer: 6 min

Question: And the concentration at 0.25 h [14]?
Answer: 492 ng/g

Question: And the Activity (Mus musculus [15])?
Answer: 226.22%

Question: And the Activity (Hippocampus [16])?
Answer: 201.76%

Question: And the Activity (Mus musculus [17])?
Answer: 1

Question: What about the “fold change (FC)” value (Mus musculus [18]) of the same compound?
Answer: 1.7

Question: And the Activity (Mus musculus [19])?
Answer: 30%

Question: And the Activity (Mus musculus [20])?
Answer: 40%

Question: What about the “fold change (FC)” value (Mus musculus [21]) of the same compound?
Answer: 1.5

Question: And the solubility kinetic at 18 h [1]?
Answer: > 500 µM

Question: And the Activity (Mus musculus [22])?
Answer: Non-Toxic

Question: Which IC50 [3] does the source give for `CCN1CCc2nc3ccc(C#N)cc3c(NCc3ccc(OC)c(Cl)c3)c2C1` here?
Answer: 0.19 nM

Question: Which IC50 [3] does the source give for `CC(=O)N1CCc2nc3ccc(C#N)cc3c(NCc3ccnc(Cl)c3)c2C1` here?
Answer: 57 nM

Question: With `CC(=O)N1CCc2nc3ccc(C#N)cc3c(NCc3ccc(F)c(Cl)c3)c2C1` as the compound, how does the IC50 [3] read?
Answer: 1.5 nM

Question: For `COc1ccc(CNc2c3c(nc4ccc(C#N)cc24)CCN(C)C3)cc1Cl`, which IC50 [3] is on record?
Answer: 0.59 nM

Question: With `COc1c(F)cc(CNc2c3c(nc4ccc(C#N)cc24)CCN(C(C)=O)C3)cc1Cl` as the compound, how does the IC50 [3] read?
Answer: 0.32 nM
